An excerpt weighted towards active compounds, which were near 3.4% of everything screened.
ANO1 activ: activates or potentiates the mouse TMEM16A chloride channel; B-score at 10 µM; Q8BHY3; AID 623877; HEK293 TMEM16A/YFP-H148Q/I152L, iodide quench fluorescence; hits give low values; 340,000 compounds, 0.3% hits;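 active = fluorescence-ratio B-score plate-corrected deviation score at least 3 library SD below zero, with starting fluorescence score within 5 deviations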;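 note: channel opened by trigger with iodide after compound preincubation; score built on the fluorescence ratio of max minus min over baseline; more negative score means more quench and so TMEM16A activation or potentiation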
Target sequence (Q8BHY3 whole entry, looked up): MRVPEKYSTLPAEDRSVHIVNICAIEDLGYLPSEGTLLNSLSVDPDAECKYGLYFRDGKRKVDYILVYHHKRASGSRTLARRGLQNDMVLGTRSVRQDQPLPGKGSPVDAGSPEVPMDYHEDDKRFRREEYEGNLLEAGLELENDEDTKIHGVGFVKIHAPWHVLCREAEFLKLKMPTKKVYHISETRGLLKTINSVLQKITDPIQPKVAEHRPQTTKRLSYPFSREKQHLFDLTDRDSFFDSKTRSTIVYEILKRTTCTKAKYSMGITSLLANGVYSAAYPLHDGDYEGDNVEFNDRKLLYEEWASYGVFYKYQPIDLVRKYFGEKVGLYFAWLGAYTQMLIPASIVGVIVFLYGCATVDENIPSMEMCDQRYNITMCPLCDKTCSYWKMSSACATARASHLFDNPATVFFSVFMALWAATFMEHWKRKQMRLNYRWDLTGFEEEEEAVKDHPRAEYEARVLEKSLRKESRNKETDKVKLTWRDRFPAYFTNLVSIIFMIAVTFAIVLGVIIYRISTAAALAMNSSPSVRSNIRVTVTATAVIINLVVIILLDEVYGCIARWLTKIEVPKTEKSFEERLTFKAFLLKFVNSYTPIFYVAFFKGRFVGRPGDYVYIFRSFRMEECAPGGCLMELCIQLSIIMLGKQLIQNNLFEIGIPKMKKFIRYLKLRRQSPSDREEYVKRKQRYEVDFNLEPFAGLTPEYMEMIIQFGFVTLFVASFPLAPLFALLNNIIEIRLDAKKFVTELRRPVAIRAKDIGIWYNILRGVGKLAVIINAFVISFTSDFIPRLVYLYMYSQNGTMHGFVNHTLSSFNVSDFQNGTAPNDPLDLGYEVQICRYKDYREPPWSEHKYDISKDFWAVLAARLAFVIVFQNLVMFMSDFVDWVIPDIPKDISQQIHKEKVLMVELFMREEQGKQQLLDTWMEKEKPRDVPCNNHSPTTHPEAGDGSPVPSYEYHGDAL
MC4R antag cAMP: antagonists of human melanocortin 4 receptor (MC4R); MC4R-expressing cells, MTII-stimulated cAMP, LANCE TR-FRET; inhibition, % at 6.5 µM; 360,000 compounds, 0.48% hits; AID 540295;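 active = inhibition above its plate's cutoff, the mean of tested wells on that plate plus 3 SD, cut at about 29% in these data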
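Test system: U2OS cells stably expressing human melanocortin 4 receptor (MC4R); also added: Melanotan II challenge; compound: 6.5 µM single dose; timing: 30-min compound preincubation, 1-h Melanotan II challenge, 1-h detection, room temperature; signal: Eu-cAMP/anti-cAMP TR-FRET, emission 671 nm; repeats: one well per compound, no replicates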
MIN6 prolif-1: induces beta-cell replication in MIN6 cells | proliferation, % at 10 µM | MIN6 cells proliferation, ATPlite luminescence, 48 h; cells starved in 0.2% serum; 100% = growth in 10% serum | 330,000 compounds, 0.29% hits;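 active = compounds whose signal lies at least 3.5 SD above the mean of all wells on their plate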
MC4R ag barr: human MC4R agonism via beta-arrestin; P32245; U2OS MC4R beta-arrestin complementation, luminescence; percent of melanotan II response, DMSO zero; activation, % at 8.9 µM; 360,000 compounds, 0.98% hits; AID 540308;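 active = activation above a per-plate cutoff, the mean activation of sample wells on that plate plus 3 SD, cut at about 8% in these data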
HTR2A ag: agonists of mouse serotonin 5-HT2A receptor (HTR2A); P35363; CHO-K1 mHTR2A beta-arrestin complementation, luminescence; percent of 30 µM serotonin response; activation, % at 7.6 µM; 360,000 compounds, 0.66% hits; AID 624169;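 active = activation above a run cutoff, the mean activation of all tested compounds plus 3 SD, cut at about 14% in these data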
ANO1 block: inhibitors of mouse TMEM16A calcium-activated chloride channel; Q8BHY3; HEK293 TMEM16A/YFP iodide influx fluorescence, ionomycin; normalized B-score (activity score, 25-100; higher = stronger inhibition) at 10 µM; 310,000 compounds, 1.2% hits; AID 588511;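 active = ratio plate-corrected score three or more library SD toward inhibition, starting fluorescence score within five deviations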;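 note: score derived from kinetic fluorescence span divided by baseline fluorescence per well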
MIN6 prolif-2: MIN6 beta-cell replication induction, confirmed | AID 463095 | shares compounds with MIN6 prolif-1 | 920 tested, under 10 active | proliferation increase, % at 50 µM | MIN6 beta-cell proliferation, ATPlite luminescence, 48 h; cells kept in 0.2% serum; scaled between 0.2% and 10% serum;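 active = proliferation increase above 40% at any of the four tested concentrations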
A number is an active result.

CCc1nnc(NC(=O)C2=CCN(S(=O)(=O)c3ccc(F)cc3)CC2)s1 was read as ANO1 activ inactive, MC4R antag cAMP inactive, MIN6 prolif-1 inactive, MC4R ag barr inactive, HTR2A ag inactive and ANO1 block inactive.
`COc1ccc(/C=N/n2cnc3c([nH]c4ccccc43)c2=O)cc1COc1ccccn1` gave MIN6 prolif-1 8.3, ANO1 block inactive and MIN6 prolif-2 inactive.
Screening CC(=O)Nc1cc(C(=O)N(C)Cc2ccccc2)ccc1S(=O)(=O)c1ccc(C)cc1 returned ANO1 activ inactive, MC4R antag cAMP inactive, MIN6 prolif-1 13, MC4R ag barr inactive, HTR2A ag inactive, ANO1 block inactive and MIN6 prolif-2 inactive.
Screening COc1ccc(C(CNC(=O)CCNC(=O)c2ccc(Br)cc2)N2CCOCC2)cc1 (stereo unspecified) returned ANO1 activ inactive, MC4R antag cAMP inactive, MIN6 prolif-1 12, MC4R ag barr inactive, HTR2A ag inactive, ANO1 block inactive and MIN6 prolif-2 inactive.
`CCCN1Cc2cccc(C(=O)Nc3ccc4c(c3)OCO4)c2C1=O` gave ANO1 activ inactive, MC4R antag cAMP inactive, MIN6 prolif-1 11, MC4R ag barr inactive, HTR2A ag inactive, ANO1 block inactive and MIN6 prolif-2 inactive.
`O=C(Nc1ccc2ccccc2c1)c1ccccc1Cl` gave MC4R antag cAMP inactive, MC4R ag barr inactive and HTR2A ag inactive.
COc1ccc(OCc2cc(C(=O)N(Cc3nccn3C)C(C)C)no2)c2ccccc12 was read as ANO1 activ inactive, MC4R antag cAMP inactive, MIN6 prolif-1 12, MC4R ag barr inactive, HTR2A ag inactive, ANO1 block inactive and MIN6 prolif-2 inactive.
For COC(=O)[C@]12CCCCC=C1N(Cc1ccco1)C(=O)[C@H](CC(=O)N1CCOCC1)C2 the results were HTR2A ag inactive.
For COc1ccccc1N1CCN(C(=O)COc2ccc(Cl)cc2Br)CC1 the results were ANO1 activ inactive, MC4R antag cAMP inactive, MIN6 prolif-1 inactive, MC4R ag barr inactive, HTR2A ag inactive and ANO1 block inactive.
`CCc1nnc(NC(=O)COc2ccccc2[N+](=O)[O-])s1` gave ANO1 activ inactive, MC4R antag cAMP inactive, MIN6 prolif-1 4.6, MC4R ag barr inactive, HTR2A ag inactive, ANO1 block inactive and MIN6 prolif-2 inactive.
Screening COc1cccc(NC(=O)CN(C)C(=O)c2cn(-c3ccccc3)nc2-c2cccnc2)c1 returned ANO1 activ inactive, MC4R antag cAMP inactive, MIN6 prolif-1 9.5, MC4R ag barr inactive, HTR2A ag inactive and MIN6 prolif-2 inactive.
`CCCCOc1ccccc1C(=O)N(Cc1ccc(C)o1)C1CCS(=O)(=O)C1` (stereo unspecified) gave ANO1 activ inactive, MC4R antag cAMP inactive, MIN6 prolif-1 inactive, MC4R ag barr inactive, HTR2A ag inactive and ANO1 block inactive.
`CC1CCN(C(=O)CSc2nc3ccccc3s2)CC1` gave ANO1 activ inactive, MC4R antag cAMP inactive, MIN6 prolif-1 inactive, MC4R ag barr inactive, HTR2A ag inactive and ANO1 block inactive.
For Cc1ccc2[nH]c(-c3ccccc3)c(CN3CCN(C)CC3)c(=O)c2c1 the results were ANO1 activ inactive, MC4R antag cAMP inactive, MIN6 prolif-1 inactive, MC4R ag barr inactive, HTR2A ag inactive and ANO1 block inactive.
Screening COC(=O)[C@]1(C)N[C@H](CN(C)S(=O)(=O)c2ccc(-c3ccccc3)cc2)[C@@H]2C(=O)N(C)C(=O)[C@@H]21 returned MC4R antag cAMP inactive, MIN6 prolif-1 inactive, MC4R ag barr inactive and HTR2A ag inactive.
`CCN1CCN(S(=O)(=O)c2ccc(Cl)c(C(=O)N(C)Cc3ccco3)c2)CC1` gave ANO1 activ inactive, MC4R antag cAMP inactive, MIN6 prolif-1 inactive, MC4R ag barr inactive and HTR2A ag inactive.
C[C@@H](CC#N)CN1CC[C@H](C(C)(C)C)CCC1=O was read as ANO1 activ inactive, MC4R antag cAMP inactive, MIN6 prolif-1 inactive, MC4R ag barr inactive, HTR2A ag inactive and ANO1 block inactive.
Screening CN(CC(=O)Nc1c(Cl)cccc1Cl)C(=O)c1ccccc1-c1nc2ccccc2s1 returned ANO1 activ inactive, MC4R antag cAMP inactive, MIN6 prolif-1 13, MC4R ag barr inactive, HTR2A ag inactive, ANO1 block inactive and MIN6 prolif-2 inactive.
COc1cc(NC(=O)CN(c2ccc(C)cc2)S(=O)(=O)c2c(C)nn(C)c2C)cc(OC)c1 was read as ANO1 activ inactive, MC4R antag cAMP inactive, MIN6 prolif-1 10, MC4R ag barr inactive, HTR2A ag inactive, ANO1 block inactive and MIN6 prolif-2 inactive.
Screening O=C(/C=C/c1ccco1)NCc1ccccn1 returned ANO1 activ inactive, MC4R antag cAMP inactive, MIN6 prolif-1 9.4, MC4R ag barr inactive, HTR2A ag inactive, ANO1 block inactive and MIN6 prolif-2 inactive.
For CCn1nc(C)c(NC(=O)/C=C/c2ccc(OC)c(COc3ccc(Cl)cc3Br)c2)c1C the results were ANO1 activ inactive, MC4R antag cAMP inactive, MIN6 prolif-1 inactive, MC4R ag barr inactive, HTR2A ag inactive and ANO1 block inactive.
Screening COc1ccc(CC(=O)Nc2ccc(S(=O)(=O)N3CCC(C)CC3)cc2)c(OC)c1 returned ANO1 activ inactive, MC4R antag cAMP inactive, MIN6 prolif-1 inactive, MC4R ag barr inactive and HTR2A ag inactive.
For CCCn1c(N)c(C(=O)COC(=O)/C=C/c2ccc(OC(F)F)c(OC)c2)c(=O)[nH]c1=O the results were ANO1 activ inactive, MC4R antag cAMP inactive, MIN6 prolif-1 7.4, MC4R ag barr inactive, HTR2A ag inactive and MIN6 prolif-2 inactive.
For CCOC(=O)C1(CC)NC(c2cccc(F)c2)C2C(=O)N(CC)C(=O)C21 (stereo unspecified) the results were MC4R antag cAMP inactive, MIN6 prolif-1 7.2, MC4R ag barr inactive, HTR2A ag inactive, ANO1 block inactive and MIN6 prolif-2 inactive.
Screening CCOCCCn1c(=NC(=O)c2cccs2)c(C#N)cc2c(=O)n3ccccc3nc21 returned ANO1 activ inactive, MC4R antag cAMP inactive, MIN6 prolif-1 14, MC4R ag barr inactive, HTR2A ag inactive, ANO1 block inactive and MIN6 prolif-2 inactive.
For CCN1CCN(c2nc(Nc3ccc(C)c(C)c3)nc(N)c2[N+](=O)[O-])CC1 the results were ANO1 activ inactive, MC4R antag cAMP inactive, MIN6 prolif-1 0.0, MC4R ag barr inactive, HTR2A ag inactive, ANO1 block inactive and MIN6 prolif-2 inactive.

Source: PubChem (several laboratories)
